For test [1], the target named is T1, Polyunsaturated fatty acid 5-lipoxygenase (Rattus norvegicus) (UniProt P12527).
T1 sequence (whole entry): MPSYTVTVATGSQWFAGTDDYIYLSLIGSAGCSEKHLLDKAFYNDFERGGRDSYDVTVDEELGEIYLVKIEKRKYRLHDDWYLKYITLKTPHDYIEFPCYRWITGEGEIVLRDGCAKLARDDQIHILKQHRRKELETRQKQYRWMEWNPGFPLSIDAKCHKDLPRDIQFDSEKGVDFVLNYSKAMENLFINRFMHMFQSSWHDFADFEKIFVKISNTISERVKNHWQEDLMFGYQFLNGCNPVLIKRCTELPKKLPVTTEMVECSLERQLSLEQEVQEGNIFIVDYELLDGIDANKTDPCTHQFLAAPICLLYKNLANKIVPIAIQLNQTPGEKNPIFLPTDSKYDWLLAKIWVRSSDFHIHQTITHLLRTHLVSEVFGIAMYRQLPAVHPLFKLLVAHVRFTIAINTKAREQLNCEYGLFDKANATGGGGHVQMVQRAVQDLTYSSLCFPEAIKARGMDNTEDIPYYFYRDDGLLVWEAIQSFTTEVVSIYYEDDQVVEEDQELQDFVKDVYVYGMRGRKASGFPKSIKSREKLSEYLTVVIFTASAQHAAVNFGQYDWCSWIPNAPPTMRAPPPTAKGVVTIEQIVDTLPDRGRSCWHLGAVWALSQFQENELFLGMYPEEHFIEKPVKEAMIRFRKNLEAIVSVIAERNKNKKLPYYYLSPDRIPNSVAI
In words: Inhibitory activity against 5-lipoxygenase in RBL-1 cells at a concentration 40 uM. The format is cell-based. The gist of the method: (§1)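 Enzyme source was a 100000g supernatant of RBL-1 cells (2.5 × 10^6 cell equivalents). It was preincubated 5 min at 25 °C with compound or vehicle (2% DMSO) in 0.5 mL of 50 mM KH2PO4, 50 µM ATP, pH 7.0, then substrate was added. Inhibition was taken as the ratio of substrate remaining without versus with inhibitor. IC50 was obtained by linear regression of % inhibition against log concentration.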

Test [2] can be described thus: In vitro methemoglobin Induction at 10e-4 M in lysed human red blood cells. The format is functional. The gist of the method: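 Human red blood cells were lysed, and conversion of their hemoglobin to methemoglobin was followed spectrophotometrically in vitro.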
The test system of test [3] is Mus musculus. In words: Inhibition of 5-lipoxygenase in vivo by the measurement of LTC4 release after intraperitoneal 15 min pretreatment (45 min challenge) of mice with a dose of 20 mg/kg. The format is functional. Particulars: ip.
For test [4], the species on record is Mus musculus. In words: In vitro inhibition of zymosan stimulated release of Leukotriene C4 from intact mouse peritoneal macrophages. The format is functional. The gist of the method:
(§2)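 Mouse peritoneal macrophages collected by lavage, isolated by adherence and kept in Dulbecco's modified Eagle medium. Cells were pretreated with compound for 60 min, then challenged with opsonized zymosan. LTC4 in cell-free supernatant was measured by radioimmunoassay 3 h after challenge.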

Test [5] is described as follows: Inhibition of 5-HETE mammalian lipoxygenase at a concentration 20 uM. The format is functional. The gist of the method: (§3)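 Enzyme source was a 100000g supernatant from human polymorphonuclear cells isolated to 95% purity. It was preincubated with or without compound for 10 min at 20 °C in phosphate-buffered saline (pH 8.3) with 0.5 mM MgCl2. The reaction was started with 120 μM arachidonic acid and stopped with citric acid after 5 min. Products were detected by UV at 272 and 232 nm, with PGB2 as internal standard.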

A short description of test [6]: Inhibition of LTB4 mammalian lipoxygenase at a concentration 20 uM. The format is functional. An outline of the steps: as §3
Test [7] can be described thus: Inhibition of 12-HETE mammalian lipoxygenase at a concentration 20 uM. The format is functional. An outline of the steps:
as §3

Test [8] is described as follows: Potentiation of 15-HETE mammalian lipoxygenase at a concentration 20 uM. The format is functional. The gist of the method: as §3
The target of test [9] is T2, Polyunsaturated fatty acid 5-lipoxygenase (Rattus norvegicus, UniProt P12527).
T2 sequence (P12527 whole entry): T1 sequence (whole entry)
In words: Inhibition of 5-lipoxygenase in rat RBL-1 cells. The format is cell-based. The gist of the method: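 It was preincubated 5 min at 25 °C with compound or vehicle (2% DMSO) in 0.5 mL of 50 mM KH2PO4, 50 µM ATP, pH 7.0, then substrate was added. Inhibition was taken as the ratio of substrate remaining without versus with inhibitor. IC50 was obtained by linear regression of % inhibition against log concentration.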

The nature of test [10]: Inhibition of 15-HETE mammalian lipoxygenase at a concentration 20 uM. The format is functional. The gist of the method:
as §3

Test [11] is filed under the species Mus musculus. In words: In vitro inhibition of zymosan-stimulated release of Leukotriene C4 from intact mouse peritoneal macrophages following 60-min pretreatment/[…]. The format is functional. An outline of the steps:
as §2

Test [12] concerns the target T1, Polyunsaturated fatty acid 5-lipoxygenase (Rattus norvegicus). In words: Inhibitory activity against 5-lipoxygenase in RBL-1 cells at a concentration 40 uM. The format is cell-based. An outline of the steps:
as §1

Test [13] shares this target. In words: Inhibitory activity against 5-lipoxygenase in RBL-1 cells at 40 uM concentration. The format is cell-based. An outline of the steps: as §1

With `CCCCCCCCC#CC/C=C\C=C\Sc1ccccc1C(=O)OC`, in test [1], the inhibition amounted to 45%.
Take `CCCCCCCC/C=C\C/C=C\C=C\SCCCC(=O)OC`: the Induction in test [2] is on record as under 3%. Further, the inhibition in vivo at 20 mg/kg in the test with Mus musculus [3] is 80%. Further, the 50% inhibitory concentration (IC50) in the test filed under Mus musculus [4] turned out to be 22 µM; in test [9], 6.2 µM. In addition, the inhibition in test [5] worked out at 58%; in test [6] it was 60%; in test [7] it was 0%. Besides, in test [8], the Potentiation amounted to 20%.
As for `CC1=NN(CCOc2ccc3ccccc3c2)C(=O)C1` [NAFAZATROM], the Induction in [2] is under 3%. The inhibition was 30% in [10], 68% in test [5], 65% in test [6] and 58% in test [7].
On to `CCCCCCCCCCC/C=C\C=C\SCCCC(=O)OC`, for which the Induction in [2] is recorded as under 3%. Besides, the IC50 in the test filed under Mus musculus [11] is over 60 µM; in test [9], 22 µM. In addition, the inhibition in vivo at 20 mg/kg in the test with Mus musculus [3] was 10%.
`CCCCCCCC/C=C\C/C=C\C=C\SCCC(=O)OC` showed an inhibition in test [12] of 47%.
The compound `COc1ccc2c(c1)c(CC(=O)O)c(C)n2C(=O)c1ccc(Cl)cc1` [INDOMETHACIN] displayed an IC50 in test [9] of over 20 µM.
The compound `NC1=NN(c2cccc(C(F)(F)F)c2)CC1` [BW-755C] displayed an Induction in test [2] of 17%.
`CCCCCCCCC#CC/C=C\C=C\Sc1ccc(C(=O)OC)cc1` came in with an inhibition in test [1] of 21%.
`CC#CC/C=C\C=C\SCCCC(=O)OC` had an inhibition in [13] of 32%.
In [9], `CCCCCCCC/C=C\C/C=C\C=C\SCCCC(=O)O` came in with an IC50 of 7.2 µM.

Values taken from ChEMBL document CHEMBL1124740, “Design, synthesis, and 5-lipoxygenase-inhibiting properties of 1-thio-substituted butadienes” (J Med Chem, 1990).
